≈ marks a conversion by molar mass, not a printed value.

Experiment [1] addresses T1, 1-deoxy-D-xylulose 5-phosphate reductoisomerase, apicoplastic (Plasmodium falciparum (isolate 3D7)) (UniProt Q8IKG4).
T1 sequence (whole entry): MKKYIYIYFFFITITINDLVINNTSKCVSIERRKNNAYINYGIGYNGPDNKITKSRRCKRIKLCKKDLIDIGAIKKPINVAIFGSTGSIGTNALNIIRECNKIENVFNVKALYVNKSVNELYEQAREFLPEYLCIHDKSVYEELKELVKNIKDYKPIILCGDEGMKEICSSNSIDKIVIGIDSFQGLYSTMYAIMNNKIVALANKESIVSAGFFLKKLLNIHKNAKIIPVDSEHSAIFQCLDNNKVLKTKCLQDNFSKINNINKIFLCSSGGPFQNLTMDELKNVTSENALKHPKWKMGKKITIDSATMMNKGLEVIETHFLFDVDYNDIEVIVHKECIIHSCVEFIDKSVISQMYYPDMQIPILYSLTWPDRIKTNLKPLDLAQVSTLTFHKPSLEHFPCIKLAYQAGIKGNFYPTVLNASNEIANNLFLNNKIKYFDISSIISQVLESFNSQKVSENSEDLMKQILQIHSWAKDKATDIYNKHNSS
As to the kind of experiment: Inhibition of Plasmodium falciparum DXR expressed in Escherichia coli BL21 CodonPlus (DE3)-RIL cells assessed as remaining activity using DOXP as substrate at 100 uM in presence of NADPH by UV-visible spectrophotometry relative to control. The method, boiled down:
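Recombinant His-tagged PfDXR purified by TALON affinity. Assay at 37 °C in 100 mM Tris pH 7.8, 25 mM MgCl2, 0.86 µM enzyme, 150 µM NADPH; reaction started with 144 µM DOXP. NADPH oxidation followed at 340 nm. Single inhibitor concentration 100 µM, given as percent remaining activity; technical duplicates.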

Experiment [2] deals with Plasmodium falciparum. Nature of the experiment: Antiplasmodial activity against Plasmodium falciparum 3D7 assessed as reduction in parasite growth by measuring DNA content after 3 days by PicoGreen staining based FLUOstar omega microplate reader analysis. The note with it: 3D7, 72 h. Type of experiment: functional, organism-based. The method in brief:
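Asynchronous cultures in 2% hematocrit, RPMI-1640 complete medium with 0.5% Albumax, under 5% O2/5% CO2/90% N2 at 37 °C. Diluted to 0.5% parasitemia, inhibitors 1.2 nM to 492.4 µM added at start. Growth read after 3 days as DNA content by PicoGreen fluorescence (485/528 nm). IC50 from 4-parameter nonlinear regression; technical duplicate, biological triplicate.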

The target in experiment [3] is T2, 1-deoxy-D-xylulose 5-phosphate reductoisomerase (Mycobacterium tuberculosis) (UniProt P9WNS1).
T2 sequence (whole entry): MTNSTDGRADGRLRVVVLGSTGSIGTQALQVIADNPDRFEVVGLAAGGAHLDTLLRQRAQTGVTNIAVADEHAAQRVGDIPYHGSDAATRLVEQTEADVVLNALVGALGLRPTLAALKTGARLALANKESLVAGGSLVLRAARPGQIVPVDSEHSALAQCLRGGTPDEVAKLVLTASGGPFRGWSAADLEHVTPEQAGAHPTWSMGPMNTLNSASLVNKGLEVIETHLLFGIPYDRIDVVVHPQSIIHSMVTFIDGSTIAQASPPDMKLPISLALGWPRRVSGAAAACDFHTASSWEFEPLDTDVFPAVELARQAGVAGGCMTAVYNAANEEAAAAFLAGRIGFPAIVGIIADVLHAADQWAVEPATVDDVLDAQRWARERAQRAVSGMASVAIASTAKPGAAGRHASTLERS
Nature of the experiment: Inhibition of Mycobacterium tuberculosis DXR expressed in Escherichia coli BL21 CodonPlus (DE3)-RIL cells assessed as remaining activity using DOXP as substrate at 100 uM in presence of NADPH by UV-visible spectrophotometry relative to control. The method, boiled down: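 Recombinant MtbDXR (pET101/D-TOPO in E. coli BL21 CodonPlus (DE3)-RIL, IMAC-purified) at 0.89 µM in 100 mM MES pH 6.5, 25 mM MgCl2, 150 µM NADPH, 47 µM DOXP, 37 °C. Inhibitor was tested at a single 100 µM. NADPH oxidation was followed at 340 nm, and percent remaining activity was reported. Technical duplicates.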

In experiment [4] the test system is Mycobacterium tuberculosis. Nature of the experiment: Antibacterial activity against Mycobacterium tuberculosis H37Rv assessed as reduction in bacterial growth incubated for 2 weeks by macroscopic plate reader analysis. Type of experiment: functional. The note with it: 336 h. The method in brief:
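H37Rv grown in 7H9 broth with 0.08% NaCl, 0.4% glucose, 0.05% casitone and 0.05% tyloxapol, then diluted 1:500. Compounds were made as 20 mg/mL DMSO stocks and run as eleven 2-fold serial dilutions. Plates were held 2 weeks at 37 °C and MIC99 was read macroscopically. Three independent measurements.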

Experiment [5] addresses T3, 1-deoxy-D-xylulose 5-phosphate reductoisomerase, apicoplastic (Plasmodium falciparum (isolate 3D7), UniProt Q8IKG4).
T3 sequence (Q8IKG4 whole entry): T1 sequence (whole entry)
As to the kind of experiment: Inhibition of Plasmodium falciparum DXR expressed in Escherichia coli BL21 CodonPlus (DE3)-RIL cells using DOXP as substrate in presence of NADPH by UV-visible spectrophotometry.

The target of experiment [6] is T1, 1-deoxy-D-xylulose 5-phosphate reductoisomerase, apicoplastic (Plasmodium falciparum (isolate 3D7)). Nature of the experiment: Inhibition of Plasmodium falciparum DXR expressed in Escherichia coli BL21 CodonPlus (DE3)-RIL cells using DOXP as substrate at 100 uM in presence of NADPH by UV-visible spectrophotometry relative to control. The method, boiled down: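 PfDXR single-point test at 100 µM inhibitor. Conditions: 0.86 µM IMAC-purified enzyme, 100 mM Tris pH 7.8, 25 mM MgCl2, 150 µM NADPH, 37 °C. Reaction was started with 144 µM DOXP, and NADPH oxidation was monitored at 340 nm. Percent remaining activity was reported; technical duplicates.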

In the case of `CC(=O)N(CCC(c1ccc(Cl)c(Cl)c1)P(=O)(O)O)OC(C)c1ccc(C(F)(F)F)cc1` (centres undefined), the results for the Activity in experiment [1] and in experiment [3] were 74.7% and 59.6%, respectively. In addition, the IC50 in experiment [2] is 79.2 µM. For the same compound, the MIC in experiment [4] was more than 91 µM.
For the compound `CC(=O)N(CCC(c1ccc(Cl)c(Cl)c1)P(=O)(OCOC(=O)C(C)(C)C)OCOC(=O)C(C)(C)C)OC(C)c1ccc(F)cc1` (centres undefined), in experiment [2], the IC50 turned out to be 21.2 µM. The MIC in experiment [4] is 6.6 µM (≈ 4.57 µg/mL).
Take `CC(=O)N(CCC(c1ccc(Cl)c(Cl)c1)P(=O)(O)O)OCc1ccc(Br)cc1` (centres undefined): the values for the Activity in experiment [1] and in experiment [3] were 53.1% and 72.3%, respectively. In addition, in experiment [2], the IC50 is 67.8 µM. For the same compound, the MIC in experiment [4] was more than 92 µM.
As to `CC(=O)N(CCC(c1ccc(Cl)c(Cl)c1)P(=O)(O)O)OCc1ccc(C(C)C)cc1` (centres undefined), the values for the IC50 in experiment [5] and in experiment [2] were 26.5 µM and 68.7 µM, respectively. Also, the Activity in experiment [3] was 80.9%. Moreover, in experiment [4], the MIC came out at 12.3 µM (≈ 5.83 µg/mL). Further, in experiment [6], the inhibition is more than 90%.
Turning to `CC(=O)N(O)CCC(c1ccc(Cl)c(Cl)c1)P(=O)(O)O` (centres undefined), the IC50 in experiment [5] stood at 13.6 µM; in experiment [2] it was 18.6 µM. In experiment [3], the Activity amounted to 15.7%. In experiment [4], the MIC was more than 266 µM. The inhibition in experiment [6] was more than 90%.
On to `CC(=O)N(CCC(c1ccc(Cl)c(Cl)c1)P(=O)(O)O)OCc1ccccc1` (centres undefined), for which the values for the Activity in experiment [1] and in experiment [3] were 26.7% and 34.2%, respectively. In addition, the half-maximal inhibitory concentration (IC50) in experiment [2] stood at 31.5 µM. Moreover, the MIC in experiment [4] is more than 214 µM.
As to `CC(=O)N(CCC(c1ccc(Cl)c(Cl)c1)P(=O)(OCOC(=O)C(C)(C)C)OCOC(=O)C(C)(C)C)OCc1ccc(C(C)C)cc1` (centres undefined), the IC50 in experiment [2] was found to be 13.9 µM. In addition, in experiment [4], the MIC is 17.8 µM (≈ 12.5 µg/mL).
`CC(=O)N(CCC(c1ccc(Cl)c(Cl)c1)P(=O)(OCOC(=O)C(C)(C)C)OCOC(=O)C(C)(C)C)OC(C)c1ccc(C(F)(F)F)cc1` (centres undefined): the IC50 in experiment [2] was determined as 23.8 µM. The MIC in experiment [4] is more than 134 µM.
Consider `CC(=O)N(CCC(c1ccc(Cl)c(Cl)c1)P(=O)(OCOC(=O)C(C)(C)C)OCOC(=O)C(C)(C)C)OC(C)c1ccc(C)cc1` (centres undefined), for which, in experiment [2], the IC50 was determined as 31.9 µM. The MIC in experiment [4] amounted to 18.2 µM (≈ 12.5 µg/mL).
Consider `CC(=O)N(CCC(c1ccc(Cl)c(Cl)c1)P(=O)(OCOC(=O)C(C)(C)C)OCOC(=O)C(C)(C)C)OCc1ccc2ccccc2c1` (centres undefined), for which the IC50 in experiment [2] stood at 14 µM. The MIC in experiment [4] was determined as 8.8 µM (≈ 6.25 µg/mL).
For `CC(=O)N(CCC(c1ccc(Cl)c(Cl)c1)P(=O)(OCOC(=O)C(C)(C)C)OCOC(=O)C(C)(C)C)OCc1ccc(-c2ccccc2)cc1` (centres undefined), in experiment [2], the IC50 was 8.78 µM. The MIC in experiment [4] was found to be 17 µM (≈ 12.5 µg/mL).
Turning to `CC(=O)N(CCC(c1ccc(Cl)c(Cl)c1)P(=O)(O)O)OCc1ccc(-c2ccc(C(C)C)cc2)cc1` (centres undefined), the Activity in experiment [1] came to 56.1%; in experiment [3] it was 63.2%. In addition, in experiment [2], the IC50 is 38.1 µM. Further, the MIC in experiment [4] is 45 µM (≈ 24.8 µg/mL).
As for `CC(=O)N(CCC(c1ccc(Cl)c(Cl)c1)P(=O)(OCOC(=O)C(C)(C)C)OCOC(=O)C(C)(C)C)OCc1ccc(Br)cc1` (centres undefined), the IC50 in experiment [2] came out at 34.8 µM. Also, the minimum inhibitory concentration (MIC) in experiment [4] is 8.5 µM (≈ 6.29 µg/mL).
The like results for `CC(=O)N(O)CCC(c1ccc(Cl)c(Cl)c1)P(=O)(OCOC(=O)C(C)(C)C)OCOC(=O)C(C)(C)C` (centres undefined) were, in that order, 13 µM and 8.1 µM (≈ 4.62 µg/mL).
Regarding `CC(=O)N(CCC(c1ccc(Cl)c(Cl)c1)P(=O)(O)O)OCc1ccc(-c2ccccc2)cc1` (centres undefined), the Activity in experiment [1] stood at 27%; in experiment [3], 93.9%. The IC50 in experiment [2] came to 86.4 µM. In experiment [4], the MIC amounted to 23.1 µM (≈ 11.7 µg/mL).
Take `CC(=O)N(CCC(c1ccc(Cl)c(Cl)c1)P(=O)(OCOC(=O)C(C)(C)C)OCOC(=O)C(C)(C)C)OC(C)c1ccccc1` (centres undefined): the IC50 in experiment [2] is 5.22 µM. Besides, the MIC in experiment [4] came to 3.9 µM (≈ 2.63 µg/mL).
As for `CC(=O)N(CCC(c1ccc(Cl)c(Cl)c1)P(=O)(O)O)OCc1ccc2ccccc2c1` (centres undefined), the Activity is 46.6% in experiment [1] and 82.1% in experiment [3]. Also, the IC50 in experiment [2] is 60.9 µM. In addition, in experiment [4], the MIC was 24.2 µM (≈ 11.7 µg/mL).
As to `CC(=O)N(CCC(c1ccc(Cl)c(Cl)c1)P(=O)(O)O)OC(C)c1ccccc1` (centres undefined), the IC50 worked out at 16.8 µM in experiment [5] and 3.6 µM in experiment [2]. Besides, the Activity in experiment [3] was found to be 64.6%. For the same compound, the MIC in experiment [4] is more than 208 µM. Moreover, the inhibition in experiment [6] was more than 90%.
Regarding `CC(=O)N(CCC(c1ccc(Cl)c(Cl)c1)P(=O)(OCOC(=O)C(C)(C)C)OCOC(=O)C(C)(C)C)OCc1ccc(-c2ccc(C(C)C)cc2)cc1` (centres undefined), the IC50 in experiment [2] was 14.9 µM. The MIC in experiment [4] was more than 128 µM.
`CC(=O)N(CCC(c1ccc(Cl)c(Cl)c1)P(=O)(O)O)OC(C)c1ccc(Cl)cc1` (centres undefined): the IC50 in experiment [5] stood at 20.4 µM; in experiment [2], 68.6 µM. Besides, the Activity in experiment [3] was determined as 66.2%. Moreover, in experiment [4], the MIC amounted to 72 µM (≈ 34.6 µg/mL). The inhibition in experiment [6] was more than 90%.
`CC(=O)N(CCC(c1ccc(Cl)c(Cl)c1)P(=O)(OCOC(=O)C(C)(C)C)OCOC(=O)C(C)(C)C)OCCCCc1ccccc1` (centres undefined): the IC50 in experiment [2] came to 13.9 µM. In addition, the MIC in experiment [4] was found to be 17.8 µM (≈ 12.5 µg/mL).
With `CC(=O)N(CCC(c1ccc(Cl)c(Cl)c1)P(=O)(O)O)OCCCCc1ccccc1` (centres undefined), the values for the Activity in experiment [1] and in experiment [3] were 25.6% and 99.1%, respectively. For the same compound, the IC50 in experiment [2] is 63.3 µM. The MIC in experiment [4] stood at 3.1 µM (≈ 1.47 µg/mL).
Consider `CC(=O)N(CCC(c1ccc(Cl)c(Cl)c1)P(=O)(OCOC(=O)C(C)(C)C)OCOC(=O)C(C)(C)C)OCc1ccccc1` (centres undefined), for which the IC50 in experiment [2] was 41.6 µM. Moreover, the MIC in experiment [4] is 9.5 µM (≈ 6.28 µg/mL).
Turning to `CC(=O)N(CCC(c1ccc(Cl)c(Cl)c1)P(=O)(OCOC(=O)C(C)(C)C)OCOC(=O)C(C)(C)C)OC(C)c1ccc(Cl)cc1` (centres undefined), the IC50 in experiment [2] came to 30.1 µM. In addition, the MIC in experiment [4] was found to be 13.3 µM (≈ 9.43 µg/mL).

Source of the values: ChEMBL document CHEMBL5576114, “Inhibition of DXR in the MEP pathway with lipophilic N-alkoxyaryl FR900098 analogs” (RSC Med Chem, 2024).
